Measured values taken from ChEMBL document CHEMBL1255370, “Activity of pradofloxacin against Porphyromonas and Prevotella spp. Implicated in periodontal disease in dogs: susceptibility test data from a European multicenter study” (2008).
Values after ≈ are worked out from the molar mass of the structure shown.

Legend:
[1] = system: Porphyromonas; assay: Antimicrobial activity against Porphyromonas isolated from canine periodontal pockets after 48 hrs by agar dilution method; type: functional
Outline: (§1)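 Isolates came from canine periodontal pockets (2004–2006, six countries; dogs without antimicrobials for ≥4 weeks), cultured anaerobically at 35 ± 1°C and identified by Biolog. MICs were found by CLSI M11-A6 agar dilution on brucella blood agar with hemin and vitamin K, using a multipoint inoculator under strict anaerobiosis for up to 48 h. QC strains were B. fragilis ATCC 25285 and E. lentum ATCC 43055.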

[2] = system: Prevotella corporis; assay: Antimicrobial activity against Prevotella corporis isolated from canine periodontal pockets after 48 hrs by agar dilution method; type: functional; outline: as §1
[3] = system: Prevotella sp.; assay: Antimicrobial activity against Prevotella sp. isolated from canine periodontal pockets after 48 hrs by agar dilution method; type: functional; outline: as §1
[4] = system: Bacteroides heparinolyticus; assay: Antimicrobial activity against Bacteroides heparinolyticus isolated from canine periodontal pockets after 48 hrs by agar dilution method; type: functional; details: Prevotella heparinolytica; outline: as §1
[5] = system: Porphyromonas circumdentaria; assay: Antimicrobial activity against Porphyromonas circumdentaria isolated from canine periodontal pockets after 48 hrs by agar dilution method; type: functional; outline: as §1
[6] = system: Hoylesella loescheii; assay: Antimicrobial activity against Prevotella loescheii isolated from canine periodontal pockets after 48 hrs by agar dilution method; type: functional; outline: as §1
[7] = system: Prevotella disiens; assay: Antimicrobial activity against Prevotella disiens isolated from canine periodontal pockets after 48 hrs by agar dilution method; type: functional; outline: as §1
[8] = system: Porphyromonas macacae; assay: Antimicrobial activity against Porphyromonas macacae isolated from canine periodontal pockets after 48 hrs by agar dilution method; type: functional; outline: as §1
[9] = system: Prevotella intermedia; assay: Antimicrobial activity against Prevotella intermedia isolated from canine periodontal pockets after 48 hrs by agar dilution method; type: functional; outline: as §1
[10] = system: Porphyromonas gingivalis; assay: Antimicrobial activity against Porphyromonas gingivalis isolated from canine periodontal pockets after 48 hrs by agar dilution method
[11] = system: Prevotella denticola; assay: Antimicrobial activity against Prevotella denticola isolated from canine periodontal pockets after 48 hrs by agar dilution method; type: functional; outline: as §1
[12] = system: Porphyromonas asaccharolytica; assay: Antimicrobial activity against Porphyromonas asaccharolyticus isolated from canine periodontal pockets after 48 hrs by agar dilution method; type: functional; outline: as §1
[13] = system: Prevotella oris; assay: Antimicrobial activity against Prevotella oris isolated from canine periodontal pockets after 48 hrs by agar dilution method; type: functional; details: Segatella oris; outline: as §1
[14] = system: Prevotella buccae; assay: Antimicrobial activity against Prevotella buccae isolated from canine periodontal pockets after 48 hrs by agar dilution method; type: functional; details: Segatella buccae; outline: as §1
[15] = system: Prevotella oulorum; assay: Antimicrobial activity against Prevotella oulorum isolated from canine periodontal pockets after 48 hrs by agar dilution method; type: functional; details: Segatella oulorum; outline: as §1
[16] = system: Porphyromonas levii; assay: Antimicrobial activity against Porphyromonas levii isolated from canine periodontal pockets after 48 hrs by agar dilution method; type: functional; outline: as §1
[17] = system: Prevotella nigrescens; assay: Antimicrobial activity against Prevotella nigrescens isolated from canine periodontal pockets after 48 hrs by agar dilution method; type: functional; outline: as §1
[18] = system: Porphyromonas macacae; assay: Antimicrobial activity against Porphyromonas salivosa isolated from canine periodontal pockets after 48 hrs by agar dilution method; type: functional; outline: as §1
[19] = system: Bacteroides zoogleoformans; assay: Antimicrobial activity against Bacteroides zoogleoformans isolated from canine periodontal pockets after 48 hrs by agar dilution method; type: functional; outline: as §1
[20] = system: Hoylesella oralis; assay: Antimicrobial activity against Prevotella oralis isolated from canine periodontal pockets after 48 hrs by agar dilution method; type: functional; outline: as §1

MIC50 [2] | MIC90 [2] | MIC50 [3] | MIC90 [3] | MIC50 [4] | MIC90 [4] | MIC50 [5] | MIC90 [5] | MIC50 [7] | MIC50 [8] | MIC90 [8] | MIC50 [9] | MIC50 [10] | MIC90 [10] | MIC50 [11] | MIC50 [12] | MIC90 [12] | MIC50 [13] | MIC [14] | SMILES | MIC [6] | also measured
 |  |  |  |  |  |  |  |  |  |  |  |  |  |  |  |  |  |  | NC1CCN(c2c(F)cc3c(=O)c(C(=O)O)cn(C4CC4)c3c2Cl)C1 (configuration not stated) [CLINAFLOXACIN] |  | MIC90 [1]: 0.125 µg/mL (≈ 0.342 µM)
0.062 µg/mL (≈ 0.362 µM) | 0.25 µg/mL (≈ 1.46 µM) | 0.25 µg/mL (≈ 1.46 µM) | 0.5 µg/mL (≈ 2.92 µM) | 0.25 µg/mL (≈ 1.46 µM) | 0.5 µg/mL (≈ 2.92 µM) | 0.125 µg/mL (≈ 0.73 µM) | 0.25 µg/mL (≈ 1.46 µM) | 0.062 µg/mL (≈ 0.362 µM) | 0.125 µg/mL (≈ 0.73 µM) | 0.25 µg/mL (≈ 1.46 µM) | ≤ 0.016 µg/mL | 0.062 µg/mL (≈ 0.362 µM) | 0.25 µg/mL (≈ 1.46 µM) | 0.125 µg/mL (≈ 0.73 µM) | 0.031 µg/mL (≈ 0.181 µM) | 0.125 µg/mL (≈ 0.73 µM) | 0.5 µg/mL (≈ 2.92 µM) | 0.5 µg/mL (≈ 2.92 µM) | Cc1ncc([N+](=O)[O-])n1CCO [METRONIDAZOLE] | 0.062 µg/mL (≈ 0.362 µM) | MIC [9]: ≤ 0.016 µg/mL; MIC [15]: 0.25 µg/mL (≈ 1.46 µM); MIC50 [16]: 0.062 µg/mL (≈ 0.362 µM); MIC90 [16]: 0.125 µg/mL (≈ 0.73 µM); MIC50 [17]: 0.125 µg/mL (≈ 0.73 µM); MIC90 [17]: 0.5 µg/mL (≈ 2.92 µM); MIC50 [18]: 0.25 µg/mL (≈ 1.46 µM); MIC90 [18]: 0.5 µg/mL (≈ 2.92 µM); MIC [19]: 0.125 µg/mL (≈ 0.73 µM); MIC50 [20]: 0.25 µg/mL (≈ 1.46 µM)
0.062 µg/mL (≈ 0.156 µM) | 0.125 µg/mL (≈ 0.315 µM) | 0.062 µg/mL (≈ 0.156 µM) | 0.25 µg/mL (≈ 0.631 µM) | 0.062 µg/mL (≈ 0.156 µM) | 0.25 µg/mL (≈ 0.631 µM) | 0.062 µg/mL (≈ 0.156 µM) | 0.25 µg/mL (≈ 0.631 µM) | 0.062 µg/mL (≈ 0.156 µM) | 0.062 µg/mL (≈ 0.156 µM) | 0.125 µg/mL (≈ 0.315 µM) | 0.031 µg/mL (≈ 0.0782 µM) | 0.031 µg/mL (≈ 0.0782 µM) | 0.125 µg/mL (≈ 0.315 µM) | 0.062 µg/mL (≈ 0.156 µM) | 0.062 µg/mL (≈ 0.156 µM) | 0.062 µg/mL (≈ 0.156 µM) | 0.062 µg/mL (≈ 0.156 µM) | 0.25 µg/mL (≈ 0.631 µM) | N#Cc1c(N2C[C@@H]3CCCN[C@@H]3C2)c(F)cc2c(=O)c(C(=O)O)cn(C3CC3)c12 [PRADOFLOXACIN] | 0.062 µg/mL (≈ 0.156 µM) | MIC [11]: 0.062 µg/mL (≈ 0.156 µM); MIC [15]: 0.031 µg/mL (≈ 0.0782 µM); MIC50 [16]: 0.062 µg/mL (≈ 0.156 µM); MIC90 [16]: 0.125 µg/mL (≈ 0.315 µM); MIC50 [17]: 0.062 µg/mL (≈ 0.156 µM); MIC90 [17]: 0.25 µg/mL (≈ 0.631 µM); MIC50 [18]: 0.125 µg/mL (≈ 0.315 µM); MIC90 [18]: 0.125 µg/mL (≈ 0.315 µM); MIC [19]: 0.125 µg/mL (≈ 0.315 µM); MIC [20]: 0.062 µg/mL (≈ 0.156 µM); MIC50 [20]: 0.062 µg/mL (≈ 0.156 µM)
